Here are results for seven compounds from ChEMBL document CHEMBL1151719, “Discovery of a "true" aspirin prodrug” (J Med Chem, 2008).

As usually defined, the half-life is the time needed for the level to fall by half in the phase considered. The term inhibition denotes the relative decrease from the control value, in per cent. One may read the IC50 as the concentration needed to halve the response being measured.

The nature of series [1]: Stability in 10% human plasma assessed as half life of hydrolysis at pH 7.4. The series is classed as ADME, cell-free. The method in brief: (§1)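 Pooled plasma or serum from centrifuged citrated human venous blood, diluted with pH 7.4 phosphate buffer (whole blood undiluted), preheated to 37 ± 0.5 °C. Ester added from acetonitrile at 5 × 10^-5 M. Aliquots were quenched in 2% ZnSO4 in MeCN/H2O (1:1), centrifuged, and analysed by gradient C18 HPLC (230 nm) until the parent was consumed. Fit to first-order decay; triplicate.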

For series [2], the target named is Cholinesterase (Homo sapiens) (UniProt P06276). In words: Activity of BuChE in 10% human plasma. More on the design: Vmax(app): unit not given here. The series is classed as cell-free. An outline of the steps:
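Citrated human venous blood was centrifuged, and the pooled plasma or serum was diluted with phosphate buffer pH 7.4. Whole blood was used undiluted. Ester substrate at 5 × 10^-5 M was added from acetonitrile and incubated at 37 °C. Timed aliquots were quenched in ZnSO4 in MeCN/H2O and analysed by HPLC at 230 nm. Apparent KM and Vmax were fitted to the integrated Michaelis-Menten equation. Triplicate.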

Series [3] relates to Platelet. In words: Inhibition of arachidonic acid-induced platelet aggregation in whole blood at 100 uM. Type of series: functional. An outline of the steps:
(§2)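 Citrated human whole blood (500 µL) diluted with 500 µL saline, equilibrated 10 min at 37 °C, then pre-incubated 10 min with stirring with test compound added in DMSO (10 µL). Aggregation triggered by arachidonic acid (0.5 mM); impedance read over 6 min. Inhibition tested over 5-100 µM; fit by nonlinear regression.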

Series [4] deals with Plasma. In words: Stability in 10% human plasma assessed as aspirin yield at pH 7.4. Type of series: ADME, cell-free. An outline of the steps: as §1
Series [5] is described as follows: Stability in 30% human plasma assessed as half life of hydrolysis at pH 7.4 in presence of 2 mM arylesterase inhibitor EDTA. The series is classed as ADME, cell-free. To be noted: pH 7.4, with EDTA (arylesterase inhibitor). The method in brief: (§3)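 Pooled citrated human plasma was diluted to 30% with phosphate buffer pH 7.4. Inhibitor was preincubated for 5 min before adding ester (5 × 10^-5 M) at 37 °C. Lines 15-16 used plasma from a donor with dibucaine-resistant BuChE. Timed aliquots were quenched with ZnSO4 in MeCN/H2O, and parent and aspirin were measured by HPLC at 230 nm. kobs came from exponential decay. Three determinations, mean ± SD.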

Series [6] concerns Plasma. In words: Stability in 30% human plasma assessed as aspirin yield at pH 7.4 in presence of 20 uM BuChE subtype inhibitor dibucaine. Type of series: ADME, cell-free. An outline of the steps:
as §3

Series [7] deals with Butyrylcholinesterase (Rattus norvegicus) (UniProt Q9JKC1). In words: Activity of BuChE in 10% rat plasma.
A short description of series [8]: Stability in 30% human plasma assessed as half life of hydrolysis at pH 7.4 in presence of 20 uM dubucaine-insensitive BuChE subtype inhibitor dibucaine. Type of series: ADME, cell-free. To be noted: pH 7.4, with dibucaine. An outline of the steps:
as §3

Series [9] relates to Plasma. In words: Stability in 50% human plasma assessed as aspirin yield at pH 7.4. The series is classed as ADME, cell-free. The method in brief: as §1
Series [10] can be described thus: Stability in whole blood assessed as aspirin yield at pH 7.4. Type of series: ADME, tissue-based. The method in brief:
as §1

Series [11] in a line: Stability in 10% rat plasma assessed as half life of hydrolysis at pH 7.4. Type of series: ADME, cell-free.
The subject of series [12] is Platelet. In words: Inhibition of arachidonic acid-induced platelet aggregation in whole blood. The series is classed as functional, tissue-based. An outline of the steps: as §2
A short description of series [13]: Stability in 30% human plasma assessed as half life of hydrolysis at pH 7.4 in presence of 10 uM carboxylesterase inhibitor BNPP. The series is classed as ADME, cell-free. Particulars: pH 7.4, with BNPP (carboxylesterase inhibitor). An outline of the steps: as §3
A short description of series [14]: Stability in 30% human plasma assessed as half life of hydrolysis at pH 7.4 in presence of 0.1 uM AChE inhibitor BW284c51. The series is classed as ADME, cell-free. To be noted: pH 7.4, with BW284c51 (AChE inhibitor). The method in brief: as §3
Series [15] is described as follows: (§4) Stability in 50% human plasma assessed as half life of hydrolysis at pH 7.4. Particulars: 50% human plasma. Type of series: ADME, cell-free. An outline of the steps: (§5)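 Ester at 5 × 10^-5 M, added from acetonitrile, was incubated at 37 °C in pooled citrated human plasma diluted to 50% with phosphate buffer pH 7.4. Aliquots were deproteinised with ZnSO4 in MeCN/H2O and the remaining ester was quantified by HPLC at 230 nm. The rate constant came from an exponential decay fit. Triplicate.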

Series [16] is described as follows: Stability in 30% human plasma assessed as half life of hydrolysis at pH 7.4 in presence of 20 uM BuChE subtype inhibitor dibucaine. The series is classed as ADME, cell-free. Particulars: pH 7.4, with dibucaine (BuChE subtype inhibitor). An outline of the steps:
as §3

Series [17] can be described thus: Stability in 30% human plasma assessed as half life of hydrolysis at pH 7.4 in presence of 20 uM cholinesterase inhibitor eserine. Type of series: ADME, cell-free. To be noted: pH 7.4, with eserine (cholinesterase inhibitor). An outline of the steps:
as §3

Series [18] in a line: Stability in 30% human plasma assessed as half life of hydrolysis at pH 7.4 in presence of 10 uM BuChE inhibitor iso-OMPA. Particulars: pH 7.4, with iso-OMPA (BuChE inhibitor). Type of series: ADME, cell-free. An outline of the steps:
as §3

Series [19] in a line: Stability in whole blood assessed as half life of hydrolysis at pH 7.4. Type of series: ADME, tissue-based. The method in brief: as §1
For series [20], the system named is Plasma. In words: Stability in 30% human plasma assessed as aspirin yield at pH 7.4 in presence of 10 uM carboxylesterase inhibitor BNPP. Type of series: ADME, cell-free. An outline of the steps: (§6)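 Diluted human plasma (30%, pH 7.4, 37 °C) pre-incubated 5 min with inhibitor (EDTA 2 mM or BNPP 10 µM) before ester addition at 5 × 10^-5 M from acetonitrile. ZnSO4/MeCN quench, then HPLC of ester and aspirin. First-order fit; three determinations.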

Series [21] has as its system Plasma. As to the kind of experiment: Stability in 30% human plasma assessed as aspirin yield at pH 7.4 in presence of 2 mM arylesterase inhibitor EDTA. The series is classed as ADME, cell-free. An outline of the steps: as §6
A further series has as its system Serum. As to the kind of experiment: Stability in 50% human serum assessed as aspirin yield at pH 7.4. Type of series: ADME, cell-free. The method in brief: as §1
Series [22] can be described thus: Stability in 30% human plasma assessed as half life of hydrolysis at pH 7.4 in presence of 100 uM AChE inhibitor BW284c51. The series is classed as ADME, cell-free. Particulars: pH 7.4, with BW284c51 (AChE inhibitor). The method in brief: as §3
The nature of series [23]: Stability in 50% human serum assessed as half life of hydrolysis at pH 7.4. Type of series: ADME, cell-free. The method in brief: as §1
The test system of series [24] is Plasma. In words: Stability in 30% human plasma assessed as aspirin yield at pH 7.4 in presence of 100 uM AChE inhibitor BW284c51. Type of series: ADME, cell-free. The method in brief:
as §3

The test system of series [25] is Plasma. As to the kind of experiment: Stability in 30% plasma from patient with dubucaine-insensitive BuChE assessed as aspirin yield at pH 7.4 in presence of 20 uM BuChE inhibitor dibucaine. Type of series: ADME, cell-free. To be noted: human. The method in brief: as §3
Series [26] deals with Plasma. The series is described as §4. Type of series: ADME, cell-free. To be noted: plasma. An outline of the steps: as §5
Series [27] deals with Plasma. As to the kind of experiment: Stability in 30% human plasma assessed as aspirin yield at pH 7.4. The series is classed as ADME, cell-free. The method in brief: as §1
Series [28] in a line: Stability in 30% human plasma assessed as half life of hydrolysis at pH 7.4. The series is classed as ADME, cell-free. The method in brief: as §1

Sequence of Cholinesterase (Homo sapiens) (P06276 whole entry): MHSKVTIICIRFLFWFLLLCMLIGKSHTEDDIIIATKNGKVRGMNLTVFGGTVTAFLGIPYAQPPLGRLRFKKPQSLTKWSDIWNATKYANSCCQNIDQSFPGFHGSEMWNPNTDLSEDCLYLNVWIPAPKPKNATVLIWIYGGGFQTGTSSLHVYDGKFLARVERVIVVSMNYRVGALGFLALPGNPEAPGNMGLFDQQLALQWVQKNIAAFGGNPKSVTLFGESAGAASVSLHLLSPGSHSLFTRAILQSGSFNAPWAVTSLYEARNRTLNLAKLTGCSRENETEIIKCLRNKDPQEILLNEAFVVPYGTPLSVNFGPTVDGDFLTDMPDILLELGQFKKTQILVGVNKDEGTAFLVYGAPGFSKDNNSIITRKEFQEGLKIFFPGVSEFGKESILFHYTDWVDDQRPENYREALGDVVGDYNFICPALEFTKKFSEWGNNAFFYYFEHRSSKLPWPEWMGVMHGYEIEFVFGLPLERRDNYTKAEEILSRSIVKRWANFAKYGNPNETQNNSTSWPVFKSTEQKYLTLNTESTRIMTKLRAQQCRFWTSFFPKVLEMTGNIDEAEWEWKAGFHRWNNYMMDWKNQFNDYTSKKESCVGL
Sequence of Butyrylcholinesterase (Rattus norvegicus) (Q9JKC1 as listed by the source): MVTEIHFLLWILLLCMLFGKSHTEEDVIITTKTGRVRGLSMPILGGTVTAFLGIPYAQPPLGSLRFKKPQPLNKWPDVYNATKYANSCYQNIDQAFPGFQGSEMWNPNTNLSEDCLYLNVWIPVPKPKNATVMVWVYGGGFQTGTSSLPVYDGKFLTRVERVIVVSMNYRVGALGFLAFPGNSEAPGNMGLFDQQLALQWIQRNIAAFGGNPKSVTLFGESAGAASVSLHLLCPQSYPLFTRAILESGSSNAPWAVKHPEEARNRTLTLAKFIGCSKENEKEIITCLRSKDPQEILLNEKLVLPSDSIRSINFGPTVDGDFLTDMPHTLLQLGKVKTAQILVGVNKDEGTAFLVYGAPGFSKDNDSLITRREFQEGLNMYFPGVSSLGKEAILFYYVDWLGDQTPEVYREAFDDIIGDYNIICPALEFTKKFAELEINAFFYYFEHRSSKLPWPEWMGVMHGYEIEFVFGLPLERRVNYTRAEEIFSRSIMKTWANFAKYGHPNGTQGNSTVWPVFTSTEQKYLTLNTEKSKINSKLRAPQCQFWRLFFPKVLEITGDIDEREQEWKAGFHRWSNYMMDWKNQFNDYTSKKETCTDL

As to `CC(=O)Oc1ccccc1C(=O)O[C@@H]1CO[C@H]2[C@@H]1OC[C@@H]2OC(=O)c1ccccc1O`, the half-life in [1] stood at 4.21 min. For the same compound, the Vmax(app) in series [2] was determined as 0.23.
Taken in the same sequence, the figures for `CC(=O)Oc1ccccc1C(=O)O[C@@H]1CO[C@H]2[C@@H]1OC[C@@H]2O` were 4.73 min and 0.25.
As for `CC(=O)Oc1ccccc1C(=O)O[C@H]1CO[C@H]2[C@@H]1OC[C@H]2O`, in the series with Platelet [3], the inhibition at 100 µM is less than 30%. Besides, the half-life in series [1] was 3.25 min. For the same compound, the Vmax(app) in series [2] was 0.22. Also, the Activity in the series with Plasma [4] is recorded as 3%.
For `CC(=O)Oc1ccccc1C(=O)O[C@H]1CO[C@H]2[C@@H]1OC[C@H]2OC(=O)c1ccccc1O`, the half-life in series [5] was determined as 1.41 min; in [1] it was 4.9 min; in series [8], 2 min; in series [11], 0.47 min; in series [13], 0.95 min; in [14], 1.1 min. Moreover, the half-life was found to be 0.49 min in series [15]; 4.6 min in series [16]; 5.8 min in series [17]; 7.04 min in series [18]; 0.96 min in series [19]; 3.9 min in series [22]. Further, the half-life in series [23] turned out to be 0.56 min. Also, the Activity with Plasma [6] turned out to be 6%; in the series with Plasma [9], 81%; in [10], 72%; in the series on Plasma [20] it was 84%; in the series on Plasma [21] it was 85%; in the series with Serum, 73%. Also, the Activity in the series with Plasma [4] came out at 74%; in the series on Plasma [24], 30%; in the series with Plasma [25], 69%. For the same compound, the Vmax(app) in series [7] was found to be 1.75 M/min; in [2], 0.17. This compound showed a 50% inhibitory concentration (IC50) in the series with Platelet [12] of 17.3 µM.
`CC(=O)Oc1ccccc1C(=O)Oc1ccccc1` had a T1/2 in series [2] of 1.3 min.
In the series on Platelet [12], `CC(=O)Oc1ccccc1C(=O)O` [ASPIRIN] registered an IC50 of 25.5 µM. Besides, in series [2], the T1/2 is 120 min.
For `CC(=O)Oc1ccccc1C(=O)O[C@H]1CO[C@H]2[C@@H]1OC[C@H]2OC(=O)c1ccccc1OC(C)=O`, the results for the half-life in series [1] and in series [28] were 3.35 min and 1.17 min, respectively. Moreover, inhibition in the series on Platelet [12] was half-maximal at 34.1 µM (IC50). In addition, the t1/2 in the series on Plasma [26] is 0.57 min. The values for the Activity in the series with Plasma [27] and with Plasma [4] were 61% and 51%, respectively. Moreover, the Vmax(app) in series [2] is 0.3.
